Sampled rows, rich in hits. Any-hit rate of the full collection: about 1.6%.
HCV core dimer: HCV core protein dimerization inhibition; TR-FRET GST/Flag-core106 dimerization, 1536-well; inhibition, % at 5 µM; hit rate 0.33% among 300,000; AID 1899;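 active = inhibition above the mean of all tested compounds plus 3 SD, set per screening campaign, cut at about 45% in these data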
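Material: Tagged HCV core106 pair (GST and Flag) | Amount: GST-core106 13.5 nM, Flag-core106 17 nM | Medium: KF-containing HEPES buffer, pH 7.45, DTT, CHAPS, BSA | Reagent: Eu donor and XL665 acceptor anti-tag antibodies | Schedule: 4 h at 22.5 °C | Technique: Time-resolved FRET, ex 340 nm, em 617 and 671 nm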
VIM-2 inhibitor: inhibitors of Pseudomonas aeruginosa VIM-2 metallo-beta-lactamase; purified VIM-2, nitrocefin hydrolysis, epi-absorbance fluorescence; inhibition, % at 5.6 µM; hit rate 0.89% among 290,000; AID 1527;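 active = inhibition above the mean of all tested compounds plus 3 SD, cutoff set per screening run, cut at about 7.5% in these data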;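 note: red hydrolysis product quenches plate fluorescence so inhibitors raise well fluorescence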
FID counter: counter-screen for HCV NS3 helicase inhibitors: DNA intercalator displacement; DNA fluorescent intercalator displacement, fluorescence; AID 1845; hit rate 0.17% among 290,000; inhibition, % at 7.9 µM; in the data active = inhibition above about 37%;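 note: higher means more ethidium bromide displaced from hairpin DNA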
IMP-1 inhibitor: inhibitors of Pseudomonas aeruginosa IMP-1 metallo-beta-lactamase; inhibition, % at 5.6 µM; hit rate 0.45% among 290,000; AID 1556; purified IMP-1, nitrocefin hydrolysis, epi-absorbance fluorescence;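 active = inhibition above the mean plus 3 SD of all compounds in the same screening run, cut at about 4.5% in these data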
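Assay system: purified IMP-1; Quantity: IMP-1 0.2 nM before substrate addition; Medium: HEPES buffer pH 7.1 with ZnSO4 and Brij 35; Incubation: 15 min enzyme–compound preincubation, then 25 min nitrocefin reaction, 25 °C; Signal: fluorescence quenching readout, ex 480/em 530 nm; Controls: DMSO with and without IMP-1; Repeats: singlicate testing.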
Of the large screens only hits and unclear results are named; the others gave an inactive call.

Cc1onc(-c2ccccc2)c1C(=O)Nc1nc(-c2ccccc2)cs1	HCV core dimer 54
CCOC(=O)C1(Cc2ccccc2C(F)(F)F)CCN(C2CCN(C(C)C)CC2)CC1	FID counter 45
N#C/C(=C(/O)COC(=O)c1ccc2c(c1)OCCO2)c1nc2ccccc2[nH]1	HCV core dimer 58
CCc1c(C)c2ccc(OCC(=O)N(C)C)c(C)c2oc1=O	VIM-2 inhibitor 9.8
NC(=O)C1CCN(C2=C(NS(=O)(=O)c3ccccc3)C(=O)c3ccccc3C2=O)CC1	VIM-2 inhibitor 8.8
CCN(CC)CC(=O)n1c2c(c3ccccc31)CCCC2	VIM-2 inhibitor 12
Cc1oc(-c2ccc(Cl)cc2)cc1-c1nn2c(-c3ccoc3C)nnc2s1	HCV core dimer 84
Cc1cc(-c2ccc(C(=O)O)s2)cnc1N	none
Cc1ccc2c(c1)N(Cc1cccc(F)c1)C(=O)C(C)O2 (configuration not stated)	none
CCN1C(=O)c2cccc3c(S(=O)(=O)Nc4ccccc4OC)ccc1c23	none
CCN(CC)CCCN(Cc1cc2cc(OC)c(OC)cc2[nH]c1=O)C(=O)Nc1ccccc1	VIM-2 inhibitor 7.9
CC(=O)N1CCC2(CC1)C(C#N)=C(N)Oc1n[nH]c(CSc3ccc(C)cc3)c12	none
Cc1cccc(C)c1NC(=O)CN(C)CC(=O)Nc1ccc(F)c(Cl)c1	none
COc1ccccc1Nc1nc(N)nc(CCl)n1	none
O=c1c2c3c(sc2[nH]c(=S)n1Cc1ccco1)CCC3	HCV core dimer 48
COc1cccc(CNCCc2c[nH]c3ccccc23)c1OCc1ccccc1	FID counter 51.8
CN1C(=S)NC(C)(C)CC1(C)c1ccc(O)cc1O (configuration not stated)	VIM-2 inhibitor 8.3
NCC(c1ccc(Cl)cc1Cl)c1c[nH]c2ccccc12 (configuration not stated)	none
Cc1ccc(C)n1-c1ccc(-c2nnco2)cc1	HCV core dimer 67.1
CCC(C)NCCOc1ccccc1C (configuration not stated)	IMP-1 inhibitor 28
NCCCNC(=O)Cn1c(=O)c2c3c(sc2n(Cc2ccccc2)c1=O)CCCC3	none (no result: HCV core dimer)
CCCc1cc(NCCCN2CCOCC2)n2c(nc3ccccc32)c1C#N	VIM-2 inhibitor 8.0
CCCOc1ccc(-c2nc(=S)[nH][nH]2)cc1	IMP-1 inhibitor 35
CCN(CC)CCN(C(=O)c1cc2ccccc2cc1OC)c1nc2ccc(OC)cc2s1	FID counter 44
Cc1cccc2cc3c(N)c(C#N)sc3nc12	none
Oc1c(Br)cc(Br)cc1C=Nc1cccnc1	IMP-1 inhibitor 28
Cc1ccc(Cc2c(C)nc3nc(SCC(=O)NCCCN4CCCCCC4)nn3c2C)cc1	HCV core dimer 94
COC(=O)c1ccccc1NC(=O)c1ccc2nccnc2c1	HCV core dimer 51
CN1CCN(S(=O)(=O)c2ccc(Cl)cc2)CC1	none
COc1cc(OC)c(NC(=O)CN(C)S(=O)(=O)c2ccc(-c3ccc(=O)[nH]n3)s2)cc1Cl	HCV core dimer 53
C(=C\c1ccccc1)/CN1CCN(c2ncnc3c2oc2ccccc23)CC1	none
CCOC(=O)c1cnc2c(cnn2C)c1NCCC#N	none
CCOc1ccc(NC(=O)CSCc2cnn(-c3ccccc3)c2-n2cccc2)cc1	none
O=C(O)CCNc1cc(N2CCN(C(=O)c3ccco3)CC2)c2noc3c2c1C(=O)c1ccccc1-3	IMP-1 inhibitor 7.0
Nc1ccc2nc(-c3cccc(-c4nc5ccc(N)cc5[nH]4)n3)[nH]c2c1	VIM-2 inhibitor 10.0
CC(C)c1cc(NCCOCCO)n2c(nc3ccccc32)c1C#N	VIM-2 inhibitor 11.9
COCCCn1c(-c2ccccc2Cl)n[nH]c1=S	VIM-2 inhibitor 10
Cn1c(=O)c2c(nc(CN3CCN(C(c4ccccc4)c4ccccc4)CC3)n2CCCO)n(C)c1=O	none
Cn1c(C(=O)Nc2ccc3c(c2)OCCO3)cc2sccc21	none
Cn1cc(SCC(=O)N2CCCc3ccccc32)c2ccccc21	IMP-1 inhibitor 6.9
COc1ccc(-c2cc(-c3nnc(COC(=O)C4CC4C)o3)c3ccccc3n2)cc1OC (configuration not stated)	none
Cc1ccc(C(=O)N/C(=C/c2ccc(-c3cccc([N+](=O)[O-])c3)o2)C(=O)NC(C)C)cc1	none
CN(C)S(=O)(=O)N(CC(=O)Nc1ccc2ccccc2c1)c1ccccc1	none
Cc1nc(SCC(=O)NCc2ccco2)c2c3c(sc2n1)CCCC3	none
Cc1nnc2c3ccccc3c(-c3ccc(O)cc3)nn12	VIM-2 inhibitor 10.0
Cc1ccc(-n2c(SCC(=O)NCc3ccco3)nc3sc4c(c3c2=O)CC(C)(C)SC4)cc1	HCV core dimer 67.7
CCCS(=O)(=O)N1CCCC(C(=O)Oc2ccccc2Cl)C1 (configuration not stated)	none
CCOC(=O)c1cnc(-n2nc(C)cc2C)nc1NC	VIM-2 inhibitor 8.1
CC1(C)Cc2c(sc3[nH]c(=S)n(Cc4ccco4)c(=O)c23)CO1	none
CCCCn1c(N)c(N(CCC(C)C)C(=O)CSc2nnc(Nc3ccccc3)s2)c(=O)[nH]c1=O	none
O=S(=O)(c1ccc2c(c1)OCCO2)N1CCC(n2nnc3cc(C(F)(F)F)ccc32)CC1	IMP-1 inhibitor 6.9
Cc1nc(N(C)C)c2sc(=S)n(-c3ccccc3)c2n1	none
CCOC(=O)CC(=O)CSc1nc(-c2cccnc2)cc(C)c1C#N	none
Cn1cc(CN2CCc3c([nH]c4ccccc34)C2C2CCCCC2)cn1 (configuration not stated)	none
CCc1nnc(SCc2ccc(OC(C)C)cc2)n1N	none
COc1ccc(C(=O)C[n+]2cccc3cc(C)ccc32)cc1	IMP-1 inhibitor 5.9
CC(O/N=C/c1ccc(OC(F)F)cc1)C(=O)Nc1cccc(S(=O)(=O)N2CCOCC2)c1 (configuration not stated)	none
O=C(COC(=O)c1ccc2c(c1)OCCO2)NCCC1=CCCCC1	none
CCOC(=O)CC(=O)CSc1nc(-c2cccnc2)ccc1C#N	IMP-1 inhibitor 5.3
O=C(O)CCC(=O)N1N=C(c2ccc(Br)cc2)CC1c1cccs1 (configuration not stated)	VIM-2 inhibitor 7.9
COc1ccc(/C(C)=N/NC(=O)c2nnn(-c3nonc3N)c2-c2cccs2)cc1	none
O=C(Nc1nccs1)C1CCN(S(=O)(=O)c2cccnc2)CC1	none (no result: VIM-2 inhibitor, FID counter, IMP-1 inhibitor)
Cc1cc(=O)[nH]c2c(N=Nc3ccc(O)cc3)c(N)nn12	IMP-1 inhibitor 6.4 (no result: HCV core dimer)
Cc1ccc(-n2cc(C(=O)c3ccc(F)cc3)nn2)cc1Cl	HCV core dimer 70
CCCNC(=O)c1c(O)c2cccc3c2n(c1=O)CCC3	none (no result: HCV core dimer)
COc1ccc(OC)c(-c2cc(C(=O)Nc3sc4c(c3C#N)CCC(C)C4)c3ccccc3n2)c1 (configuration not stated)	none
OC(COc1ccc(CNCCc2ccc(C(F)(F)F)cc2)cc1)CN1CCCCC1 (configuration not stated)	FID counter 42
